# This is a sample that favours compounds with a hit; in the whole collection about 2.3% have one here.
# V1aR counter: agonists of human V1a receptor, primary screen, counter-screen for OXTR agonist project, fluorescence, CHO-V1R cells; 0.25% of 320,000 active; Fluo-8 calcium fluorescence, agonist mode; 0% DMSO, 100% 3 nM vasopressin; activation, % at 3 µM; Vasopressin V1a receptor (Homo sapiens), P37288;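 active = activation above the mean activation of all tested compounds plus 3 SD, per screening run, cut at about 20% in these data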;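 note: signal is peak over basal fluorescence ratio across a 100 second FLIPR read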
# TAAR1 agonist: human TAAR1 agonists, primary screen, Fluo-8 calcium fluorescence, CHO RD-HGA16 cells; activation, % at 3 µM; vehicle wells 0%, saturating PEA agonist 100%; AID 624467, 2012; 0.99% of 360,000 active; Trace amine-associated receptor 1 (Homo sapiens), Q96RJ0;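 active = activation above the mean activation of all test compounds in the run plus 3 SD, cut at about 38% in these data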
# Target sequence (Q96RJ0 whole entry, looked up): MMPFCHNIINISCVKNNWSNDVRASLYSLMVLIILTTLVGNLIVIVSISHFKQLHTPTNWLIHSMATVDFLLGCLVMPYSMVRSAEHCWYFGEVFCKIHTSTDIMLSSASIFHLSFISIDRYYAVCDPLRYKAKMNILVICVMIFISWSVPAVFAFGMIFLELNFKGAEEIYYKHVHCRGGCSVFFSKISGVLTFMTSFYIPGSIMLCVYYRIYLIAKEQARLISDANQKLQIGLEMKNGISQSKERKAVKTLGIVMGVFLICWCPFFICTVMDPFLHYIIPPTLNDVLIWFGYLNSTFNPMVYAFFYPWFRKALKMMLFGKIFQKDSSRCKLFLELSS
#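 System: CHO RD-HGA16 cells carrying human TAAR1 plus Gα16; Incubation: 17-24 h seeding, 75 min 37 °C dye, 30 min RT; Measured by: Fluo-8 fluorescence, 5 s baseline then 140 s kinetic read; Control set: DMSO and PEA EC100; Replication: single well for each compound.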
# OXTR potentiate: human OXTR potentiators, primary screen, fluorescence, CHO-OTR cells, Fluo-8 calcium | 0.061% of 320,000 active | Oxytocin receptor (Homo sapiens), P30559 | Fluo-8 calcium fluorescence, potentiator mode; 0% = oxytocin EC15, 100% = EC100 | activation, % at 3 µM | AID 2445, 2010;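 active = activation above that plate's cutoff, the mean activation of tested compounds plus 3 SD, cut at about 6.6% in these data, passing the limit was not always enough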;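 note: 100% uses oxytocin at 75 nM as the full agonist control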
#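 Assay system: CHO-OTR cells, human receptor / Also added: oxytocin at about EC15, sub-maximal agonist stimulus / Dosing: single dose, 3.0 µM nominal final compound concentration / Incubation: 6 min pre-incubation, 100 s read / Technique: Fluo-8 calcium dye fluorescence / Read-out: % activation vs EC15 and EC100 oxytocin / Benchmarks: EC15 oxytocin low, 75 nM oxytocin high / Replicates: singlicate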
# OXTR agonist: human OXTR agonists, primary screen, fluorescence, CHO-OTR cells, Fluo-8 calcium; 0.32% of 320,000 active; activation, % at 3 µM; AID 2435, 2010; Oxytocin receptor (Homo sapiens), P30559; Fluo-8 calcium fluorescence; normalized: DMSO 0%, oxytocin 100%;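 active = activation above the mean of all tested compounds plus 3 SD, cutoff set per screening run, cut at about 20% in these data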;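 note: peak over basal fluorescence ratio from a 100 s FLIPR kinetic read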
# TAAR1 antagonist: human TAAR1 antagonists, primary screen, Fluo-8 calcium fluorescence, CHO RD-HGA16 cells. Trace amine-associated receptor 1 (Homo sapiens), Q96RJ0. antagonist. inhibition, % at 3 µM. 1.5% of 360,000 active. AID 624466, 2012;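 active = inhibition above a per-plate cutoff, the mean inhibition of test compounds on that plate plus 3 SD, cut at about 49% in these data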;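 note: 0% = DMSO plus EC80 beta-PEA response and 100% = DMSO alone without agonist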
#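 Material: RD-HGA16 CHO cells with stable hTAAR1 and Gα16; Dosing: single nominal final test compound concentration of 3 µM; Schedule: seeding 17-24 h prior, 75-min 37 °C, 30-min RT dye loading; Detection: kinetic Fluo-8 calcium fluorescence measurement; Measure: % inhibition from peak post-agonist over basal fluorescence ratio; Benchmarks: vehicle and agonist controls.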
# The depositor's hits bear a star; / = not tested or not shown.
SMILES,V1aR counter,TAAR1 agonist,OXTR potentiate,OXTR agonist,TAAR1 antagonist
C[C@H](CO)N1C[C@H](C)[C@@H](CN(C)C(=O)c2ccc(N3CCN(C)CC3)cc2)OCc2cn(nn2)CCCC1=O,/,2,/,/,12
NNC(=O)CNC(c1ccccc1)c1cc(Br)ccc1NC(=O)c1ccccc1Br (stereo not drawn),-1,2,-15,-1,53*
CCOc1ccc(NC(=O)COC(=O)c2ccc3c(c2)C(=O)N(CCc2ccccc2)C3=O)cc1,1,38*,-3,0,18
C=CCCC1CN(Cc2ccc(OC)cc2)S(=O)(=O)c2c(cccc2Sc2ccc(OC)c(OC)c2)O1 (stereo not drawn),/,2,/,/,-5
CN1C(=O)CSc2ccc(NC(=O)N3CCN(c4ccccn4)CC3)cc21,0,6,-7,0,7
O=C(NCCn1cc(SCc2ccccc2F)c2ccccc21)c1c(F)cccc1F,2,2,-6,1,83*
CCC(C)(C)c1ccc(OCC(=O)Nc2ccncc2)cc1,11,11,-24,13,44
Cc1ccc(-c2nn(-c3ccc(F)cc3)cc2C(=O)N2CCN(C3CCS(=O)(=O)C3)CC2)cc1 (stereo not drawn),1,-2,-3,0,-3
Cc1ccc(C)c(-n2sc3ccc(F)cc3c2=O)c1,9,45*,-8,17,51*
COc1cc(OC)c(/C=N/NC(N)=S)cc1Br,-1,-1,-4,-2,-2
O=C(NCCc1ccccc1)C1CCCN(S(=O)(=O)c2cccnc2)C1 (stereo not drawn),-1,40*,-5,0,-2
Cc1ccc(-c2c(C(=O)N/N=C/c3cccs3)nnn2-c2nonc2N)cc1,17,/,-10,18,/
O=C(Cc1nnc(NC(=O)Nc2ccc(Cl)cc2)s1)NCc1ccccc1,1,19,-3,1,30
CCCCNC(=O)C[C@@H]1C[C@@]2(C(=O)OC)CCCCC=C2N(Cc2ccco2)C1=O,/,3,/,/,-17
CC(=O)n1c(-c2ccccc2)c(CO)c2ccccc21,0,2,-13,0,-3
CC(C)(C)NC(=O)C(c1ccccc1)n1c(=O)c(-c2ccccc2)nc2ccccc21 (stereo not drawn),/,1,/,/,-51
O=C(CSc1n[nH]c(-c2ccc(Br)cc2)n1)NC1CCCC1,7,43*,-6,4,67*
COCCNc1nc(NCc2ccccc2OC)c2sccc2n1,/,2,/,/,3
COc1ccc(-c2cc(C3CCN(c4cc(Cl)nc(N)n4)CC3)[nH]n2)cc1,15,43*,-10,18,31
CC(CCc1ccccc1)NC(=O)c1ccc(C(=O)NC(C)CCc2ccccc2)cc1 (stereo not drawn),1,1,-4,1,-1
CCCOc1ccc(CCc2n[nH]c(=S)n2-c2ccccc2)cc1,2,2,-10,1,-5
COc1ccc(OC)c(S(=O)(=O)CC(=O)c2cc3ccc(OC)cc3oc2=O)c1,0,/,-10,0,/
COCCNC(=O)C(c1cccs1)N(CCc1ccccc1)C(=O)Cn1nnc2ccccc21 (stereo not drawn),0,40*,-11,-1,5
CCN(CC)c1ccc(/C=C(/C#N)c2nc3ccc(C)cc3[nH]2)c(OC(C)C)c1,50*,41*,-14,69*,73*
COc1cc(C(=O)Oc2cccc(Nc3ncnc4ccccc34)c2)cc(OC)c1OC,6,13,-11,6,82*
SMILES,V1aR counter,TAAR1 agonist,OXTR potentiate,OXTR agonist,TAAR1 antagonist
Cc1ccc(-n2nc3c(=O)n(CCCC(=O)NCCc4ccccc4C)nc(C)c3c2C)cc1,3,40*,-6,-1,-22
C=CCSC(=S)NC1CCS(=O)(=O)C1 (stereo not drawn),0,1,-10,0,-1
CC(C)(C)OC(=O)NCCCCCNC(=O)c1ncn(Cc2ccccc2)c1C(=O)NCCCCCNC(=O)OC(C)(C)C,5,2,-7,5,41
COc1cc(/C=C2\COC/C(=C\c3cc(OC)c(OC)c(OC)c3)C2=O)cc(OC)c1OC,/,6,/,/,53*
C=CCC[C@@H](Cc1ccc(F)cc1)C(=O)OC[C@@H]1CCCN1C(=O)[C@@H](CC=C)CC(=O)N(CCO)Cc1ccccc1,0,12,-7,0,57*
COc1ccc(NC(=O)c2cc(-c3cc(F)ccc3OC)n[nH]2)c(OC)c1,/,7,/,/,50*
Cc1cc(C)c(C#N)c(SCC(O)COc2ccc(Br)cc2)n1 (stereo not drawn),2,0,-11,1,56*
OC[C@@H]1CN(Cc2ccc(-c3ccccc3)cc2)C[C@H](n2cnc3c(Nc4ccccc4)ncnc32)O1,/,11,/,/,51*
COC(=O)[C@]12C[C@H](CC(=O)NCc3cccc4ccccc34)C(=O)N(Cc3ccc4c(c3)OCO4)C1=C[C@H](COCc1ccccc1)O[C@@H]2C,/,1,/,/,-19
COC(=O)c1ccc2nc(-c3ccco3)c(Cc3ccccc3C(F)(F)F)n2c1,/,10,/,/,-33
COc1ccc2sc(-c3ccccc3OC)c(-c3ccc(SC)cc3)c2c1,/,5,/,/,-28
O=C(c1ccncc1)N1CCN(S(=O)(=O)c2ccc(OC(F)(F)F)cc2)CC1,3,2,-2,0,-5
CCc1ccc(OCC(=O)Nc2nnc(-c3ccco3)s2)cc1,2,39*,-6,2,-27
COC(CNC(=O)c1ccc(N2CCc3ccccc32)c([N+](=O)[O-])c1)OC,11,3,-15,10,7
CC(C)c1ccccc1NC(=O)COC(=O)c1c2c(nc3ccccc13)CCN(Cc1ccccc1)C2,-1,12,-13,-1,59*
Nc1nc2c(ncn2[C@@H]2O[C@H](C(=O)NCC(F)(F)F)[C@@H](O)[C@H]2O)c(=O)[nH]1,/,1,/,/,-21
Cc1ccc(C(=O)N2CCCCC2)cc1NC1=C(Cl)C(=O)N(Cc2ccccc2)C1=O,4,4,-10,4,50*
CN(CCCNC(=O)c1ccc(CS(=O)c2ccc(Br)cc2)o1)Cc1ccccc1 (stereo not drawn),-1,-1,1,0,-21
Cc1cc2nc3c(=O)n(CCc4ccccc4)c(=O)[nH]c3nc2cc1N,41*,39*,-17,64*,43
COC(=O)C1=CN(c2ccc(C)cc2)C(N)=C(C#N)C1c1ccc(OC)cc1 (stereo not drawn),/,1,/,/,25
O=C(O)CC/C(=C\c1cccc(NC(=O)c2ccccc2Cl)c1)c1nc2ccccc2s1,4,12,-8,1,50*
Nc1ncnc2c1ncn2[C@@H]1O[C@H](C(=O)N[C@@H](CCc2ccccc2)C(=O)N2CCN(C(=O)C(F)(F)F)CC2)[C@@H](O)[C@H]1O,/,1,/,/,-12
O=C(COC(=O)c1c2c(nc3ccccc13)CCCC2)Nc1ccc2c(c1)OCO2,-1,8,-23,-2,54*

# Assay outcomes deposited in PubChem BioAssay by The Scripps Research Institute Molecular Screening Center.
